The record followed here is ChEMBL document CHEMBL1128414, “Steroidal affinity labels of the estrogen receptor. 2. 17 alpha-[(Haloacetamido)alkyl]estradiols” (J Med Chem, 1995).

The target in assay [1] is T1, Estrogen receptor (Ovis aries) (UniProt P49885+Q9TU15). The assay is described as follows: (§1) Irreversible inhibition of [3H]estradiol binding to lamb uterine estrogen receptor. Format: protein assay. The method, boiled down:
(§2)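 Lamb uterine cytosol (4 mg protein/mL, immature lamb uteri, 20 mM Tris-HCl) adjusted to pH 8.5 with NaOH, preincubated 4 h at 0 °C with 10 nM–10 µM compound or no steroid. Charcoal treatment for 30 min at 0 °C, then centrifugation. […] Specific binding is expressed as % of unexposed cytosol. IC50 is the concentration giving 50% irreversible inhibition; duplicates in two experiments.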

Assay [2] concerns the target T1, Estrogen receptor (Ovis aries). Briefly: In vitro antagonist activity in estrogen regulated transcriptional activation assay. Format: functional. The conditions noted are these: filed as antagonist.
The next assay addresses Estrogen receptor (Ovis aries, UniProt P49885+Q9TU15). The description is as §1. Format: protein assay. The method, boiled down:
as §2

The target in assay [3] is T1, Estrogen receptor (Ovis aries).
Assay [4] has the same target. Briefly: Relative efficiency(RE) in irreversible inhibition of lamb uterine estrogen receptor relative to iodoacetamide 23.
Assay [5] has the same target. Briefly: In vitro agonist/antagonist activity in estrogen regulated transcriptional activation assay. Format: functional. The conditions noted are these: filed as partial agonist.
For assay [6] the target is unchanged. Briefly: In vitro agonist activity in estrogen regulated transcriptional activation assay. Format: functional. The conditions noted are these: filed as agonist.

Calls of active or inactive are those of the source. The rule behind the calls is not given here.

A word on the IC50: it is the concentration that gives 50% inhibition. Read a low IC50 as higher potency.

Turning to `C[C@]12CC[C@@H]3c4ccc(O)cc4CCC3[C@@H]1CC[C@@]2(O)CNC(=O)CBr` (single isomer, unassigned), the Covalent binding result in assay [1] was “Active”. Also, the Hormonal activity entry in assay [2] is “Antagonist”. This molecule also came in with an IC50 at Estrogen receptor of 9700 nM. In addition, the RAC app in assay [3] was 0.0076. This molecule also had an RE in assay [4] of 0.0019.

Regarding `C[C@]12CC[C@@H]3c4ccc(O)cc4CC[C@H]3[C@@H]1CC[C@@]2(O)CCNC(=O)CBr`, the Covalent binding entry in assay [1] was “Active”. For the same molecule, in assay [5], the Hormonal activity result is “Partial agonist”. Besides, the IC50 at Estrogen receptor amounted to 1600 nM. The same molecule had an RAC app in assay [3] of 0.017. The molecule further registered an RE in assay [4] of 0.011.

`C[C@]12CC[C@@H]3c4ccc(O)cc4CC[C@H]3[C@@H]1CC[C@@]2(O)CCCNC(=O)CBr`: the Covalent binding result in assay [1] was “Active”. In addition, the Hormonal activity result in assay [5] is “Partial agonist”. For the same molecule, on Estrogen receptor, the IC50 stood at 53 nM. The molecule also displayed an RAC app in assay [3] of 0.019. Besides, the RE in assay [4] is 0.34.

`C[C@]12CC[C@@H]3c4ccc(O)cc4CC[C@H]3[C@@H]1CC[C@@]2(O)CCOS(C)(=O)=O`: in assay [1], the Covalent binding result was “inactive”. In addition, the Hormonal activity result in assay [6] is “Agonist”. The same molecule displayed an RAC app in assay [3] of 0.15.

As to `C[C@]12CC[C@@H]3c4ccc(O)cc4CC[C@H]3[C@@H]1CC[C@@]2(O)CCCNC(=O)CI`, the Covalent binding entry in assay [1] is “Active”. For the same molecule, the Hormonal activity result in assay [5] is “Partial agonist”. At Estrogen receptor, this molecule gave an IC50 of 18 nM. For the same molecule, the RAC app in assay [3] was 0.0084. This molecule had an RE in assay [4] of 1.

As to `CC(=O)NCCC[C@]1(O)CC[C@H]2[C@@H]3CCc4cc(O)ccc4[C@H]3CC[C@@]21C`, the Covalent binding entry in assay [1] is “inactive”. The Hormonal activity result in assay [5] is “Partial agonist”. The molecule also came in with an RAC app in assay [3] of 0.0084.
